# Measurements reported in ChEMBL document CHEMBL1143096, “Synthesis and antitumor activity of benzils related to combretastatin A-4” (Bioorg Med Chem Lett, 2008).
# The source made the active and inactive calls. The calls are words filed in the database; no cut-off is given here.
# Tests used:
# K562 = test: Cytotoxicity against human K562 cells; format: functional, cell-based
# HCT-116 [1] = test: Cytotoxicity against human HCT116 cells; format: functional, cell-based
# Procedure, shortened: (§1)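 Growth inhibition assay; IC50 taken as the sample concentration producing 50% reduction in cell growth, each drug concentration tested in triplicate.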
# [2] = Cytotoxicity against human H1299 cells; format: functional, cell-based; conditions: NCI-H1299; procedure, shortened: as §1
# MDA-MB-231 = test: Cytotoxicity against human MDA-MB-231 cells; format: functional, cell-based
# [3] = Inhibition of tubulin assembly at 130 uM
# [4] = Inhibition of tubulin assembly at 13 uM
# [5] = Inhibition of tubulin assembly
# HUVEC [6] = test: Cytotoxicity against HUVEC; format: cell-based; conditions: Homo sapiens
# Procedure, shortened: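 HUVEC proliferation measured after 72 h incubation; IC50 derived for growth inhibition.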
# [7] = Cell cycle arrest in human H1299 cells assessed as accumulation at G2/M phase at 10 nM after 24 hrs by flow cytometry; format: functional, cell-based; conditions: NCI-H1299
# Procedure, shortened: (§2)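 Flow cytometry of cellular DNA content after 24 h exposure to 10, 20 or 50 nM; percentage of cells in G2/M phase reported, DMSO vehicle control; data representative of three independent experiments.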
# HCT-116 [8] = test: Cell cycle arrest in human HCT116 cells assessed as accumulation at G2/M phase at 10 nM after 24 hrs by flow cytometry; format: functional; procedure, shortened: as §2
# [9] = Cell cycle arrest in human H1299 cells assessed as accumulation at G2/M phase at 50 nM after 24 hrs by flow cytometry; format: functional, cell-based; conditions: NCI-H1299; procedure, shortened: as §2
# HCT-116 [10] = test: Cell cycle arrest in human HCT116 cells assessed as accumulation at G2/M phase at 50 nM after 24 hrs by flow cytometry; format: functional; procedure, shortened: as §2
# [11] = Cell cycle arrest in human H1299 cells assessed as accumulation at G2/M phase at 20 nM after 24 hrs by flow cytometry; format: functional, cell-based; conditions: NCI-H1299; procedure, shortened: as §2
# HCT-116 [12] = test: Cell cycle arrest in human HCT116 cells assessed as accumulation at G2/M phase at 20 nM after 24 hrs by flow cytometry; format: functional; procedure, shortened: as §2
# HCT-116 [13] = test: Induction of apoptosis in human HCT116 cells after 24 hrs by caspase activation assay; format: functional, cell-based
# Procedure, shortened: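 Cells treated with 10, 50 and 100 nM for 24 h; caspase 3 and 7 activities measured by standard caspase cleavage assay.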
# HUVEC [14] = test: Disruption of integrity of newly formed blood vessels of HUVEC at 100 nM after 3 hrs by tube formation assay; format: functional, cell-based; conditions: Homo sapiens, Blood vessel
# Procedure, shortened: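 HUVEC seeded on Matrigel; 24 h later, compound (100 nM) or vehicle added to formed cords; images taken 3 h after addition to assess network integrity.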
inhibition [3] [%],inhibition [4] [%],Structure (SMILES),IC50 (HCT-116 [1]) [nM],other results
14,,COc1ccc(C(=O)C(=O)c2cc(OC)c(OC)c(OC)c2)cc1OC(C)=O,40,IC50 (K562): 25 nM; IC50 [2]: 30 nM; IC50 (MDA-MB-231): 40 nM
73,47,COc1ccc(C(=O)C(=O)c2cc(OC)c(OC)c(OC)c2)cc1F,700,
73,65,COc1ccc(C(=O)C(=O)c2cc(OC)c(OC)c(OC)c2)cc1O,35,IC50 (K562): 25 nM; Activity [7]: 11.4%; IC50 [2]: 30 nM; Activity (HCT-116 [8]): 11%; Activity [9]: 27.7%; Activity (HCT-116 [10]): 22.8%; IC50 (MDA-MB-231): 40 nM; Activity [11]: 15%; Activity (HCT-116 [12]): 18.5%; Activity (HCT-116 [13]): Active; IC50 [5]: 1500 nM; IC50 (HUVEC [6]): 35 nM
88,82,COc1ccc(C(=O)C(=O)c2cc(OC)c(OC)c(OC)c2)cc1N,38,IC50 (K562): 20 nM; Activity [7]: 11.7%; IC50 [2]: 50 nM; Activity (HCT-116 [8]): 13%; Activity [9]: 16.5%; Activity (HCT-116 [10]): 28%; IC50 (MDA-MB-231): 30 nM; Activity [11]: 12.2%; Activity (HUVEC [14]): Active; Activity (HCT-116 [12]): 15.9%; Activity (HCT-116 [13]): Active; IC50 [5]: 5000 nM; IC50 (HUVEC [6]): 40 nM
45,45,COc1ccc(C(=O)C(=O)c2cc(OC)c(OC)c(OC)c2)cc1NC(C)=O,350,

# More lines, now with the values behind:
Structure (SMILES),inhibition [3] [%],inhibition [4] [%],IC50 (HCT-116 [1]) [nM],other results
COc1cc(C(=O)C(=O)c2ccccc2)cc(OC)c1OC,79,34,3000,
COc1cc(C(=O)C(=O)c2ccccn2)cc(OC)c1OC,23,,,Activity (HCT-116 [1]): inactive
COc1cc(C(=O)C(=O)c2cnc3ccccc3c2)cc(OC)c1OC,58,35,,Activity (HCT-116 [1]): inactive
COc1ccc(C(=O)C(=O)c2cc(OC)c(OC)c(OC)c2)cc1,89,58,300,IC50 [5]: 21000 nM
COc1cc(C(=O)C(=O)c2ccc3ccccc3c2)cc(OC)c1OC,80,23,3000,
COc1ccc(/C=C\c2cc(OC)c(OC)c(OC)c2)cc1O [COMBRETASTATIN A4],88,77,1.8,IC50 [2]: 5 nM; IC50 (HUVEC [6]): 2.5 nM
COc1cc(C(=O)C(=O)c2cccc(O)c2)cc(OC)c1OC,69,42,2000,
COc1cc(C(=O)C(=O)c2ccc(C#N)cc2)cc(OC)c1OC,28,,,Activity (HCT-116 [1]): inactive
COc1cc(C(=O)C(=O)c2ccccc2C#N)cc(OC)c1OC,0,12,,Activity (HCT-116 [1]): inactive
COc1ccc(C(=O)C(=O)c2cc(OC)c(OC)c(OC)c2)cc1OC,85,52,300,IC50 [5]: 63000 nM
